In ChEMBL document CHEMBL5303300, “EUbOPEN Chemogenomics Library - Multiplex” (2023):
Where “and” joins values, the source holds several entries; their conditions need not be identical. Equal values may be shown once.

Test system: HEK-293T
Assay: Multiplex assay against HEK293T
Assay type: toxicity, cell-based
Conditions: human, number of replicates 2
Summary of the method: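 Imaging took place on a CQ1 microscope at 37°C and 5% CO2 once compound had been added to live cells stained at seeding with Hoechst33342, BioTracker Green Microtubule Cytoskeleton Dye, MitoTracker Red and Annexin V Alexa Fluor 680. CellPathfinder machine-learning gating classed cells as Hoechst high-intensity objects or normal cells, classed normal cells as having healthy, pyknosed or fragmented nuclei, and classed pyknosed cells as mitotic or apoptotic. Tubulin, mitochondrial-mass and membrane-permeability phenotypes are per cents of the healthy-nucleus cells.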

[1] = 12 h, 1 µM, compound concentration 1 uM
[2] = 12 h, 10 µM, compound concentration 10 uM
[3] = 24 h, 1 µM, compound concentration 1 uM
[4] = 24 h, 10 µM, compound concentration 10 uM
[5] = 48 h, 1 µM, compound concentration 1 uM
[6] = 48 h, 10 µM, compound concentration 10 uM

Structure (SMILES): CC(C)c1c(NC(=O)Nc2ccc(Cl)cc2)c(=O)n(-c2ccccc2)n1C
- Population Apoptotic (%) [1]: 40% and 36%
- Population Fragmented Nuclei (%) [1]: 3% and 2%
- Population Healthy Nuclei (%) [1]: 85% and 86%
- Population Hoechst High Intensity Objects (%) [1]: 6% and 5%
- Population Membrane Permeable-Phenotype (%) [1]: 3% and 2%
- Population Mitochondria Different-Phenotype (%) [1]: 11% and 14%
- Population Mitotic Cells (%) [1]: 59% and 63%
- Population Normal (%) [1]: 93% and 94%
- Population Pyknosed Nuclei (%) [1]: 10% and 11%
- Population Tubulin-Different-Phenotype (%) [1]: 48% and 50%
- Total Cell Count [1]: 880 and 697
- Population Apoptotic (%) [2]: 49% and 41%
- Population Fragmented Nuclei (%) [2]: 2% and 4%
- Population Healthy Nuclei (%) [2]: 86% and 81%
- Population Hoechst High Intensity Objects (%) [2]: 8% and 4%
- Population Membrane Permeable-Phenotype (%) [2]: 4% and 6%
- Population Mitochondria Different-Phenotype (%) [2]: 14% and 18%
- Population Mitotic Cells (%) [2]: 50% and 58%
- Population Normal (%) [2]: 91% and 95%
- Population Pyknosed Nuclei (%) [2]: 11% and 14%
- Population Tubulin-Different-Phenotype (%) [2]: 57% and 50%
- Total Cell Count [2]: 669 and 576
- Population Apoptotic (%) [3]: 36% and 39%
- Population Fragmented Nuclei (%) [3]: 5%
- Population Healthy Nuclei (%) [3]: 87% and 88%
- Population Hoechst High Intensity Objects (%) [3]: 8%
- Population Membrane Permeable-Phenotype (%) [3]: 4% and 3%
- Population Mitochondria Different-Phenotype (%) [3]: 3% and 5%
- Population Mitotic Cells (%) [3]: 63% and 60%
- Population Normal (%) [3]: 91%
- Population Pyknosed Nuclei (%) [3]: 6% and 5%
- Population Tubulin-Different-Phenotype (%) [3]: 27% and 32%
- Total Cell Count [3]: 1449 and 1121
- Population Apoptotic (%) [4]: 54% and 40%
- Population Fragmented Nuclei (%) [4]: 6%
- Population Healthy Nuclei (%) [4]: 85% and 83%
- Population Hoechst High Intensity Objects (%) [4]: 8% and 5%
- Population Membrane Permeable-Phenotype (%) [4]: 3%
- Population Mitochondria Different-Phenotype (%) [4]: 5% and 8%
- Population Mitotic Cells (%) [4]: 45% and 59%
- Population Normal (%) [4]: 91% and 94%
- Population Pyknosed Nuclei (%) [4]: 7% and 10%
- Population Tubulin-Different-Phenotype (%) [4]: 37% and 33%
- Total Cell Count [4]: 1033 and 815
- Population Apoptotic (%) [5]: 10% and 15%
- Population Fragmented Nuclei (%) [5]: 14% and 10%
- Population Healthy Nuclei (%) [5]: 83% and 86%
- Population Hoechst High Intensity Objects (%) [5]: 9% and 10%
- Population Membrane Permeable-Phenotype (%) [5]: 5% and 3%
- Population Mitochondria Different-Phenotype (%) [5]: 0%
- Population Mitotic Cells (%) [5]: 89% and 84%
- Population Normal (%) [5]: 90% and 89%
- Population Pyknosed Nuclei (%) [5]: 2% and 3%
- Population Tubulin-Different-Phenotype (%) [5]: 13% and 15%
- Total Cell Count [5]: 3573 and 2488
- Population Apoptotic (%) [6]: 16% and 17%
- Population Fragmented Nuclei (%) [6]: 15% and 13%
- Population Healthy Nuclei (%) [6]: 81% and 83%
- Population Hoechst High Intensity Objects (%) [6]: 8% and 9%
- Population Membrane Permeable-Phenotype (%) [6]: 7% and 4%
- Population Mitochondria Different-Phenotype (%) [6]: 0% and 1%
- Population Mitotic Cells (%) [6]: 83% and 82%
- Population Normal (%) [6]: 91% and 90%
- Population Pyknosed Nuclei (%) [6]: 3% and 2%
- Population Tubulin-Different-Phenotype (%) [6]: 19% and 15%
- Total Cell Count [6]: 2549 and 1775

Structure (SMILES): CC(=O)O[C@H]1C(=O)[C@@]2(C)[C@H]([C@H](OC(=O)c3ccccc3)[C@]3(O)C[C@H](OC(=O)[C@H](O)[C@@H](NC(=O)c4ccccc4)c4ccccc4)C(C)=C1C3(C)C)[C@]1(OC(C)=O)CO[C@@H]1C[C@@H]2O [PACLITAXEL]
- Population Apoptotic (%) [2]: 60% and 50% and 49% and 45%
- Population Fragmented Nuclei (%) [2]: 3% and 1% and 2%
- Population Healthy Nuclei (%) [2]: 74% and 80% and 77%
- Population Hoechst High Intensity Objects (%) [2]: 6% and 9% and 5% and 7%
- Population Membrane Permeable-Phenotype (%) [2]: 0%
- Population Mitochondria Different-Phenotype (%) [2]: 48% and 39% and 43% and 50%
- Population Mitotic Cells (%) [2]: 39% and 49% and 50% and 54%
- Population Normal (%) [2]: 93% and 90% and 94% and 92%
- Population Pyknosed Nuclei (%) [2]: 22% and 17% and 20%
- Population Tubulin-Different-Phenotype (%) [2]: 52% and 56% and 58% and 57%
- Total Cell Count [2]: 418 and 518 and 523 and 401
- Population Apoptotic (%) [4]: 65% and 51% and 71% and 68%
- Population Fragmented Nuclei (%) [4]: 3% and 4% and 2%
- Population Healthy Nuclei (%) [4]: 81% and 82% and 77%
- Population Hoechst High Intensity Objects (%) [4]: 9% and 12% and 10% and 8%
- Population Membrane Permeable-Phenotype (%) [4]: 0%
- Population Mitochondria Different-Phenotype (%) [4]: 45% and 43% and 58%
- Population Mitotic Cells (%) [4]: 35% and 48% and 28% and 31%
- Population Normal (%) [4]: 90% and 87% and 89% and 91%
- Population Pyknosed Nuclei (%) [4]: 15% and 14% and 18%
- Population Tubulin-Different-Phenotype (%) [4]: 56% and 47%
- Total Cell Count [4]: 442 and 490 and 384 and 517
- Population Apoptotic (%) [6]: 71% and 81% and 64% and 73%
- Population Fragmented Nuclei (%) [6]: 3% and 2% and 4%
- Population Healthy Nuclei (%) [6]: 88% and 89% and 84% and 83%
- Population Hoechst High Intensity Objects (%) [6]: 11% and 9%
- Population Membrane Permeable-Phenotype (%) [6]: 0%
- Population Mitochondria Different-Phenotype (%) [6]: 44% and 41% and 50%
- Population Mitotic Cells (%) [6]: 28% and 18% and 35% and 26%
- Population Normal (%) [6]: 88% and 90%
- Population Pyknosed Nuclei (%) [6]: 7% and 10% and 13%
- Population Tubulin-Different-Phenotype (%) [6]: 59% and 58% and 62%
- Total Cell Count [6]: 478 and 469 and 500 and 350
